Data taken from ChEMBL document CHEMBL1129982, “Structure-activity relationships in a series of orally active gamma-hydroxy butenolide endothelin antagonists” (J Med Chem, 1997).

Tests used:
[1] = target: T1, Endothelin receptor type B (Homo sapiens, UniProt P24530); assay: Binding affinity against human cloned Endothelin B receptor expressed in CHO-K1 cells; format: cell-based
T1 sequence (P24530 whole entry): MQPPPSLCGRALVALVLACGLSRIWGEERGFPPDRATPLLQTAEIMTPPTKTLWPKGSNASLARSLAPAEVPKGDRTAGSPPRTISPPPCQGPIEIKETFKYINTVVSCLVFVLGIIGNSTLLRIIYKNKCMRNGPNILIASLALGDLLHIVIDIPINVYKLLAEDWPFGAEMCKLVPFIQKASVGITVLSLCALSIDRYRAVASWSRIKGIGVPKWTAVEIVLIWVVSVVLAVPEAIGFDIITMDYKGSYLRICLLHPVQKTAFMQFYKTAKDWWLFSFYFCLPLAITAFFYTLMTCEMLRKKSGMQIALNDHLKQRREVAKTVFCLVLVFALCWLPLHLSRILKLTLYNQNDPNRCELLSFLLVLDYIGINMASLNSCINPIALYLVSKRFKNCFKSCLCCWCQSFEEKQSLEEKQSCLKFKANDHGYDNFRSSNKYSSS
Method in brief: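 Radioligand binding to cloned human ETA (Ltk⁻ cells) and ETB (CHO-K1 cells) receptors. […] Selectivity expressed as ETB IC50/ETA IC50.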

Endothelin-1 receptor = target: T2, Endothelin-1 receptor (Homo sapiens, UniProt P25101); assay: Binding affinity against human cloned endothelin A receptor expressed in LTK-cells; format: cell-based
T2 sequence (P25101 whole entry): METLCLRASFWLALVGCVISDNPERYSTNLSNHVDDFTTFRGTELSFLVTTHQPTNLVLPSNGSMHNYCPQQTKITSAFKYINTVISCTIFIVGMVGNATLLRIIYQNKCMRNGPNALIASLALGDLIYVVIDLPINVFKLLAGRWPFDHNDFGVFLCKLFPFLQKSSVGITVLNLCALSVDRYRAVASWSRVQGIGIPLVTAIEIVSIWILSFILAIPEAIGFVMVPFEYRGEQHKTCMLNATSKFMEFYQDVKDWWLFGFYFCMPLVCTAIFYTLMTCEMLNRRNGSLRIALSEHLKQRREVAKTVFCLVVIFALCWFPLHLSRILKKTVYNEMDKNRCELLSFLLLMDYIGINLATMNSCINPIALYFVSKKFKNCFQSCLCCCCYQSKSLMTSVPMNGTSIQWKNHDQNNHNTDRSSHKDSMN
Method in brief: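 Radioligand binding to cloned human ETA (Ltk⁻ cells) and ETB (CHO-K1 cells) receptors. Selectivity expressed as ETB IC50/ETA IC50.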

SMILES	IC50 [1] [nM]	IC50 (Endothelin-1 receptor) [nM]
COc1ccc(C2(O)OC(=O)C(c3cccc(OC)c3)=C2Cc2ccccc2)cc1 (stereo not drawn)	12000	90
COc1ccc(C2(O)OC(=O)C(c3ccc4c(c3)OCO4)=C2Cc2ccc(OC)c(OC)c2)cc1 (stereo not drawn)		1.4
COc1ccc(C2(O)OC(=O)C(c3ccc4c(c3)OCO4)=C2Cc2ccc(SC)cc2)cc1 (stereo not drawn)	> 2500	3.9
COc1ccc(C2(OC)OC(=O)C(c3ccc4c(c3)OCO4)=C2Cc2ccccc2)cc1 (stereo not drawn)	> 25000	300
COc1ccc(C2(O)OC(=O)C(c3ccc4c(c3)OCO4)=C2Cc2cccc([N+](=O)[O-])c2)cc1 (stereo not drawn)	> 25000	70
COc1ccc(C2(O)OC(=O)C(c3ccc4c(c3)OCO4)=C2Cc2ccc(N(C)C)cc2)cc1 (stereo not drawn)	1800	28
COc1ccc(C2(O)OC(=O)C(c3ccc4c(c3)OCO4)=C2Cc2cc(OC)ccc2OC)cc1 (stereo not drawn)		2.1
COc1ccc(C2(O)OC(=O)C(c3ccc4c(c3)OCO4)=C2Cc2cccc3ccccc23)cc1 (stereo not drawn)	> 2500	18
COc1ccc(C2OC(=O)C(c3ccc4c(c3)OCO4)=C2Cc2ccccc2)cc1 (stereo not drawn)	> 2500	700
COc1ccc(C2(O)OC(=O)C(c3ccc4c(c3)OCO4)=C2Cc2ccc3ccccc3c2)cc1 (stereo not drawn)	> 2500	14
COc1ccc(C2(O)OC(=O)C(c3ccc4c(c3)OCO4)=C2Cc2cccc(C(F)(F)F)c2)cc1 (stereo not drawn)	> 2500	43
COc1ccc(C2(O)OC(=O)C(c3ccc4c(c3)OCO4)=C2Cc2ccc(OC)c(OC)c2OC)cc1 (stereo not drawn)	2000	12
COc1ccc(CC2=C(c3ccc(OC)cc3)C(=O)OC2(O)c2ccc(OC)cc2)cc1 (stereo not drawn)	9000	
COc1ccc(C2(O)OC(=O)C(c3ccc4c(c3)OCO4)=C2Cc2ccc([N+](=O)[O-])cc2)cc1 (stereo not drawn)	17000	800
COc1ccc(C2(O)OC(=O)C(c3ccc4c(c3)OCO4)=C2CC2CCCCCC2)cc1 (stereo not drawn)		35
COc1ccc(C2(O)OC(=O)C(c3cc(OC)c4c(c3)OCO4)=C2Cc2ccccc2)cc1C (stereo not drawn)	1410	8.2
COc1ccc(C2(O)OC(=O)C(c3ccc4c(c3)OCO4)=C2Cc2ccc3c(c2)OCO3)cc1 (stereo not drawn)		16
COc1ccc(C2(O)OC(=O)C(c3ccc4c(c3)OCO4)=C2Cc2ccc(O)cc2)cc1 (stereo not drawn)	> 250	8

SMILES	IC50 [1] [nM]	IC50 (Endothelin-1 receptor) [nM]
COc1ccc(C2(O)OC(=O)C(c3ccc4c(c3)OCO4)=C2Cc2ccc(-c3ccccc3)cc2)cc1 (stereo not drawn)		200
COc1cccc(C2(O)OC(=O)C(c3ccc4c(c3)OCO4)=C2Cc2ccccc2)c1 (stereo not drawn)	18000	500
O=C1OC(O)(c2ccc3c(c2)OCO3)C(Cc2ccccc2)=C1c1ccc2c(c1)OCO2 (stereo not drawn)		19
COc1ccc(C2(O)OC(=O)C(c3cc(OC)c(OC)c(OC)c3)=C2Cc2ccccc2)cc1 (stereo not drawn)	1600	1300
CSc1ccc(C2(O)OC(=O)C(c3ccc4c(c3)OCO4)=C2Cc2ccccc2)cc1 (stereo not drawn)	> 2500	170
COc1ccc(C2(O)OC(=O)C(c3cc(OC)cc(OC)c3)=C2Cc2ccccc2)cc1 (stereo not drawn)	5200	46
COc1ccc(C2(O)OC(=O)C(c3ccc4c(c3)OCO4)=C2Cc2ccc3c(c2)OCCO3)cc1 (stereo not drawn)	1600	7.5
COc1ccc(CC2=C(c3ccc(C)cc3)C(=O)OC2(O)c2ccc(OC)cc2)cc1 (stereo not drawn)	> 2500	
COc1ccc(C2(O)OC(=O)C(c3ccc4c(c3)OCO4)=C2Cc2cccc(C(=O)O)c2)cc1 (stereo not drawn)	> 2500	50
COc1ccc(C2(O)OC(=O)C(c3ccc(OC)cc3OC)=C2Cc2ccccc2)cc1 (stereo not drawn)		300
COc1ccc(C2(O)OC(=O)C(c3ccc4c(c3)OCO4)=C2Cc2cc(OC)c(OC)cc2OC)cc1 (stereo not drawn)		1.8
CCC1=C(c2ccc3c(c2)OCO3)C(=O)OC1(O)c1ccc(OC)cc1 (stereo not drawn)		320
COc1ccc(C2(O)OC(=O)C(c3ccc4c(c3)OCO4)=C2Cc2ccc(NC(C)=O)cc2)cc1 (stereo not drawn)		1.2
O=C1OC(O)(c2ccc(OCc3ccccc3)cc2)C(Cc2ccccc2)=C1c1ccc2c(c1)OCO2 (stereo not drawn)		950
COc1ccc(C2(O)OC(=O)C(c3ccc4c(c3)OCO4)=C2CC2CCCC2)cc1 (stereo not drawn)	630	10
CC(C)Oc1ccc(C2(O)OC(=O)C(c3ccc4c(c3)OCO4)=C2Cc2ccccc2)cc1 (stereo not drawn)	11000	1150
COc1ccc(C2(O)OC(=O)C(c3ccc4c(c3)OCO4)=C2Cc2ccccc2)cc1C (stereo not drawn)		12
COc1ccc(C2(O)OC(=O)C(c3cc(OC)c4c(c3)OCO4)=C2Cc2cc(OC)c(OC)c(OC)c2)cc1C (stereo not drawn)	180	

Second part, the compound after the results:

IC50 [1] [nM]	IC50 (Endothelin-1 receptor) [nM]	SMILES
> 2500	630	CCc1ccc(C2(O)OC(=O)C(c3ccc4c(c3)OCO4)=C2Cc2ccccc2)cc1 (stereo not drawn)
640	6.7	COc1ccc(C2(O)OC(=O)C(c3cc(OC)c4c(c3)OCO4)=C2Cc2ccccc2)cc1 (stereo not drawn)
260	3	COc1ccc(C2(O)OC(=O)C(c3ccc4c(c3)OCO4)=C2Cc2cccc(OC)c2)cc1 (stereo not drawn)
> 25000		COc1ccc(C2OC(=O)C(c3ccc4c(c3)OCO4)=C2Cc2cc(OC)c(OC)c(OC)c2)cc1 (stereo not drawn)
	11	COC(=O)c1ccc(CC2=C(c3ccc4c(c3)OCO4)C(=O)OC2(O)c2ccc(OC)cc2)cc1 (stereo not drawn)
	1.7	COc1ccc(C2(O)OC(=O)C(c3ccc4c(c3)OCO4)=C2Cc2cc(OC)cc(OC)c2)cc1 (stereo not drawn)
1140		COc1ccc(C2(O)OC(=O)C(c3ccc4c(c3)OCO4)=C2Cc2ccc(OC)c(C)c2)cc1 (stereo not drawn)
> 2500	150	COc1ccc(C2(O)OC(=O)C(c3ccc4c(c3)OCO4)=C2Cc2ccc(Cl)c(Cl)c2)cc1 (stereo not drawn)
> 2500		COc1ccc(C2(O)OC(=O)C(c3ccc4c(c3)OCO4)=C2Cc2ccc(C)cc2)cc1 (stereo not drawn)
225	13	COc1ccc(C2(O)OC(=O)C(c3ccc4c(c3)OCO4)=C2CC2CCCCC2)cc1 (stereo not drawn)
3200	10	COc1ccc(C2(O)OC(=O)C(c3ccc4c(c3)OCO4)=C2Cc2nccc3ccccc23)cc1 (stereo not drawn)
> 2500	600	COc1ccc(C2(OC)OC(=O)C(c3ccc4c(c3)OCO4)=C2Cc2cc(OC)c(OC)c(OC)c2)cc1 (stereo not drawn)
> 2500	480	COc1ccccc1C1(O)OC(=O)C(c2ccc3c(c2)OCO3)=C1Cc1ccccc1 (stereo not drawn)
	70	COc1ccc(C2(O)OC(=O)C(c3ccc(OC)c(OC)c3)=C2Cc2ccccc2)cc1 (stereo not drawn)
> 2500	13	COc1ccc(C2(O)OC(=O)C(c3ccc4c(c3)OCO4)=C2Cc2ccccc2)c(OC)c1 (stereo not drawn)
	8.5	COC(=O)c1cccc(CC2=C(c3ccc4c(c3)OCO4)C(=O)OC2(O)c2ccc(OC)cc2)c1 (stereo not drawn)
18000	11	COc1ccc(C2(O)OC(=O)C(c3ccc4c(c3)OCO4)=C2Cc2ccccc2)cc1OC (stereo not drawn)
16000	14	COc1ccc(C2(O)OC(=O)C(c3ccc4c(c3)OCO4)=C2Cc2cc(OC)c3c(c2)OCO3)cc1 (stereo not drawn)
	11	COc1ccc(C2(O)OC(=O)C(c3ccc4c(c3)OCO4)=C2Cc2cccc(OC)c2OC)cc1 (stereo not drawn)
> 2500	400	COC(=O)c1ccc(C2(O)OC(=O)C(c3ccc4c(c3)OCO4)=C2Cc2ccccc2)cc1 (stereo not drawn)
4500	25	COc1cc(C2(O)OC(=O)C(c3ccc4c(c3)OCO4)=C2Cc2ccccc2)cc(OC)c1OC (stereo not drawn)
> 2500	40	COc1ccc(C2(O)OC(=O)C(c3ccc4c(c3)OCO4)=C2Cc2cccnc2)cc1 (stereo not drawn)
